Activity calls are given as the source filed them.
Tests used:
Mus musculus [1] = assay: Induction of antigen-specific immunogenicity in pathogen free Balb/c mouse assessed as increase in IgG1 antibody titer production against modified Globo H antigen at 2 ug, IM administered 4 times at biweekly interval measured 14 days post fourth vaccination in presence of 2 ug glycolipid adjuvant C34 by ELISA; format: functional, organism-based; conditions: dose 2.0 µg, time 14.0 day
Mus musculus [2] = assay: Induction of antigen-specific immunogenicity in pathogen free Balb/c mouse assessed as increase in IgG1 antibody titer production against native Globo H antigen at 2 ug, IM administered 4 times at biweekly interval measured 13 days post third vaccination in presence of 2 ug glycolipid adjuvant C34 by ELISA; format: functional, organism-based; conditions: dose 2.0 µg, time 13.0 day
Procedure, shortened: (§1)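 Six female Balb/c mice per group received CRM197 glycoconjugate (2 μg carbohydrate antigen) with C34 adjuvant (2 μg) intramuscularly, four times at two-week intervals. Pooled group sera were tested for IgG subclasses by ELISA on plates coated with the unmodified Globo H–BSA conjugate (G0-BSA).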

Mus musculus [3] = assay: Induction of antigen-specific immunogenicity in pathogen free Balb/c mouse assessed as increase in IgG1 antibody titer production against native Globo H antigen at 2 ug, IM administered 4 times at biweekly interval measured 14 days post fourth vaccination in presence of 2 ug glycolipid adjuvant C34 by ELISA; format: functional, organism-based; conditions: dose 2.0 µg, time 14.0 day; procedure, shortened: as §1
Globohexaosylceramide = assay: Binding affinity to globo H antigen in human MCF7 cells using mouse sera induced by compound immunization and 14 days post fourth vaccination measured after 30 mins by FITC-conjugated antibody based flow cytometry; format: cell-based; conditions: time 14.0 day
Procedure, shortened: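 Immune sera from vaccinated mice were incubated with Globo H-positive MCF-7 human breast cancer cells. Binding of serum antibodies to the cells was measured by flow cytometry.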

MCF7 = assay: Induction of complement-dependent cytotoxicity against human MCF7 cells assessed as increase in cell lysis using mouse sera induced by compound immunization and 14 days post fourth vaccination measured after 1 hr by LDH release assay; format: functional, cell-based; conditions: time 14.0 day
Procedure, shortened: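 Complement-dependent cytotoxicity on MCF-7 cells used pooled sera collected after the 4th vaccination, diluted 1:10. Percent lysis was read by LDH release, with three wells per measurement. Values are mean ± SEM of three independent experiments, compared by one-way ANOVA.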

Measured: Activity

C[C@@H]1O[C@@H](O[C@H]2[C@H](O[C@H]3[C@@H](O)[C@@H](CO)O[C@@H](O[C@H]4[C@@H](O)[C@@H](CO)O[C@H](O[C@@H]5[C@H](O)[C@@H](O)[C@H](O[C@H]6[C@H](O)[C@@H](O)[C@H](OCCCCCN)O[C@@H]6CO)O[C@@H]5CO)[C@@H]4O)[C@@H]3NC(=O)C(F)F)O[C@H](CO)[C@H](O)[C@@H]2O)[C@@H](O)[C@H](O)[C@@H]1O
active: Mus musculus [1] | Mus musculus [2] | Mus musculus [3] | Globohexaosylceramide | MCF7

CC(=O)N[C@H]1[C@H](O[C@H]2[C@@H](O)[C@@H](CO)O[C@H](O[C@@H]3[C@H](O)[C@@H](O)[C@H](O[C@H]4[C@H](O)[C@@H](O)[C@H](OCCCCCN)O[C@@H]4CO)O[C@@H]3CO)[C@@H]2O)O[C@H](CO)[C@H](O)[C@@H]1O[C@@H]1O[C@H](CO)[C@H](O)[C@H](O)[C@H]1O[C@@H]1O[C@@H](C)[C@@H](O)[C@@H](O)[C@@H]1O
active: Mus musculus [1] | Mus musculus [2] | Mus musculus [3] | Globohexaosylceramide

C[C@@H]1O[C@@H](O[C@H]2[C@H](O[C@H]3[C@@H](O)[C@@H](CO)O[C@@H](O[C@H]4[C@@H](O)[C@@H](CO)O[C@H](O[C@@H]5[C@H](O)[C@@H](O)[C@H](O[C@H]6[C@H](O)[C@@H](O)[C@H](OCCCCCN)O[C@@H]6CO)O[C@@H]5CO)[C@@H]4O)[C@@H]3NC(=O)C(F)(F)F)O[C@H](CO)[C@H](O)[C@@H]2O)[C@@H](O)[C@H](O)[C@@H]1O
active: Mus musculus [1] | Mus musculus [2] | Mus musculus [3] | Globohexaosylceramide | MCF7

— ChEMBL document CHEMBL5136962, “Synthesis and immunological evaluation of N-acyl modified Globo H derivatives as anticancer vaccine candidates” (RSC Med Chem, 2021)
